Measurements of several laboratories.
Lines come from different studies, so protocols differ.
Target: Calcium/calmodulin-dependent protein kinase kinase 1 (CAMKK1, Homo sapiens, UniProt Q8N5S9)

O=C(O)[C@@H]1[C@@H](Cn2nnc3ccccc3c2=O)CC[C@H]1C(=O)c1ccc(OCCC2CCOCC2)cc1
remaining binding (cell-free assay, competition with immobilised ligand; 1 µM): 100%

C=CC(=O)N1CCC(C(=O)NCC(=O)N2CCN(c3nc(-c4cnc(N)nc4C(F)F)nc(N4CCOCC4)n3)CC2)CC1
remaining binding (binding, competition with immobilised ligand; 1 µM): 96%

CC1CCCN1c1nccc(-c2cnn3ncccc23)n1 (stereo not shown)
remaining binding (binding; 1 µM): 100%

c1cncc(-c2cccc(Nc3nccc(NC4CCCCC4)n3)c2)c1
remaining binding (binding, competition with immobilised ligand; 10 µM): 68%

O=C(c1ccc(Nc2nccc(-c3cc4ccccc4s3)n2)cc1)N1CCC(N2CCCC2)CC1
remaining binding (binding, competition with immobilised ligand; 1 µM): 93%

CS(=O)(=O)NCC[C@H](NC(=O)c1cncc2c1cnn2-c1ccc(F)cc1)c1ccnc(S(C)(=O)=O)c1
remaining binding (cell-free assay, competition with immobilised ligand; 1 µM): 100%

COc1cnc(Nc2cccc(S(N)(=O)=O)c2)nc1N1CCN(c2ccccc2)CC1
remaining binding (binding, competition with immobilised ligand; 1 µM): 92%

C[C@@H](c1ccc(-n2cnc3c(N)ncnc32)cc1)N1CCc2nn(C)c(Cc3ccccc3)c2C1=O
remaining binding (binding, competition with immobilised ligand; 0.1 µM): 100%

CN(C)c1ncc(F)c(-c2cnn3ncccc23)n1
remaining binding (binding; 1 µM): 90%

CCN1CCN(Cc2ccc(C(=O)Nc3ccc(C)c(Oc4ccc5c(c4)CC(=O)N5)c3)cc2C(F)(F)F)CC1
remaining binding (binding, competition with immobilised ligand; 1 µM): 100%

O=C(NCC1CCOCC1)c1n[nH]cc1NC(=O)c1c(F)cccc1F
remaining binding (binding, competition with immobilised ligand; 1 µM): 88%

O=C(Nc1cnc(Oc2ccc(F)cc2)nc1)N1CCc2ncccc2[C@@H]1c1ccc(F)cc1
remaining binding (cell-free assay, competition with immobilised ligand; 1 µM): 92%

C[C@@H]1CCN(c2nccc(-c3cnn4ncccc34)n2)C1
remaining binding (binding; 1 µM): 87%

Cc1cc(C)c(-n2ccn3nc(-c4cccnc4)cc23)cc1NC(=O)c1cc(C#N)cc(S(F)(F)(F)(F)F)c1
remaining binding (cell-free assay, competition with immobilised ligand; 0.1 µM): 93.6%

O=C(c1ccc(Nc2ncc(Cl)c(-c3cc4ccccc4s3)n2)cc1)N1CCC(N2CCCC2)CC1
remaining binding (binding, competition with immobilised ligand; 1 µM): 91%

N[C@H]1CCN(c2nccc(-c3cnn4ncccc34)n2)C1
remaining binding (binding; 1 µM): 100%

CC(=O)N1CCC(c2ccc(C(=O)NC(=N)N)cc2C(F)(F)F)CC1
remaining binding (cell-free assay, competition with immobilised ligand; 1 µM): 100%

Cc1cnc(Nc2ccc(C(=O)N3CCC(N4CCCC4)CC3)cc2)nc1-c1cc2ccccc2s1
remaining binding (binding, competition with immobilised ligand; 1 µM): 79%

CN(c1nccc(-c2cnn3ncccc23)n1)C1CC1
remaining binding (binding; 1 µM): 100%

CO[C@H]1CC[C@H](CNc2ccc(S(=O)(=O)NC(=O)c3ccc(N4CCN(CC5=C(c6ccc(Cl)cc6)CC(C)(C)CC5)CC4)cc3Oc3cnc4[nH]ccc4c3)cc2[N+](=O)[O-])CC1
remaining binding (cell-free assay, competition with immobilised ligand; 1 µM): 83%

CN(C)c1nccc(-c2cnn3ncccc23)n1
remaining binding (binding; 1 µM): 78%

CNCc1ccccc1-c1csc([C@H](C)Nc2nc(C)nc3cc(OC)c(OC)cc23)c1
remaining binding (cell-free assay, competition with immobilised ligand; 1 µM): 99%
